Reference: ChEMBL document CHEMBL1142456, “4-Anilino-7-alkenylquinoline-3-carbonitriles as potent MEK1 kinase inhibitors” (Bioorg Med Chem, 2008)
Values belong to the compound of their own block, whether it stands above or below them.

Assays:
[1] = Plasma concentration in mouse at 50 mg/kg, po after 4 hrs; assay type: ADME, organism-based; parameters: dose 50 mg/kg, route oral
Outline: (§1)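 Nude mice given a single 50 mg/kg oral dose. Blood levels measured at 2 and 4 h (one compound at 1 h), three mice per measurement, with coefficient of variation reported.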

[2] = Plasma concentration in mouse at 50 mg/kg, po after 2 hrs; assay type: ADME, organism-based; parameters: dose 50 mg/kg, route oral; outline: as §1
[3] = Volume of distribution at steady state in male rat at 1 mg/kg, iv; assay type: ADME, organism-based; parameters: dose 1 mg/kg, route intravenous; conditions: in vivo, read-out: Vdss
[4] = Clearance in female rat at 1 mg/kg, iv; assay type: ADME, organism-based; parameters: dose 1 mg/kg, route intravenous; conditions: in vivo
[5] = Clearance in male rat at 1 mg/kg, iv; assay type: ADME, organism-based; parameters: dose 1 mg/kg, route intravenous; conditions: in vivo
[6] = Metabolic stability in CD1 rat liver microsomes; assay type: ADME, Microsome
Outline: (§2)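 Stability measured as half-life on exposure to male CD-1 mouse and rat liver microsomes.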

[7] = Cmax in male rat at 10 mg/kg, po; assay type: ADME, organism-based; parameters: dose 10 mg/kg, route oral; conditions: in vivo
[8] = Oral bioavailability in female rat at 10 mg/kg; assay type: ADME, organism-based; conditions: in vivo
[9] = Cmax in female rat at 10 mg/kg, po; assay type: ADME, organism-based; parameters: dose 10 mg/kg, route oral; conditions: in vivo
[10] = AUC (infinity) in nude mouse at 50 mg/kg, po; assay type: ADME, organism-based; parameters: time infinity, dose 50 mg/kg, route oral; conditions: plasma
Outline: (§3)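 Female nude mice given a single dose, 2 mg/kg iv in 0.5% methylcellulose/1% Tween 80 brought to pH 3 with aqueous HCl, or 50 mg/kg by oral gavage. Three mice per group were bled by cardiac stick under isoflurane at 0.25, 0.5, 1, 4, 8 and 24 h and plasma collected. Cl, Vss, T1/2, Cmax, AUC extrapolated to infinity and %F were derived.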

[11] = Half life in nude mouse at 2 mg/kg, iv; assay type: ADME, organism-based; parameters: dose 2 mg/kg, route intravenous; conditions: in vivo; outline: as §3
[12] = AUC (infinity) in male rat at 10 mg/kg, po; assay type: ADME, organism-based; parameters: time infinity, dose 10 mg/kg, route oral; conditions: plasma
[13] = Half life in male rat at 1 mg/kg, iv; assay type: ADME, organism-based; parameters: dose 1 mg/kg, route intravenous; conditions: in vivo
[14] = Metabolic stability in mouse liver microsomes; assay type: ADME, Microsome; outline: as §2
[15] = Clearance in nude mouse at 2 mg/kg, iv; assay type: ADME, organism-based; parameters: dose 2 mg/kg, route intravenous; conditions: in vivo; outline: as §3
[16] = Oral bioavailability in nude mouse at 50 mg/kg; assay type: ADME, organism-based; conditions: in vivo; outline: as §3
[17] = Half life in female rat at 1 mg/kg, iv; assay type: ADME, organism-based; parameters: dose 1 mg/kg, route intravenous; conditions: in vivo
[18] = Volume of distribution at steady state in female rat at 1 mg/kg, iv; assay type: ADME, organism-based; parameters: dose 1 mg/kg, route intravenous; conditions: in vivo, read-out: Vdss
[19] = Cmax in nude mouse at 50 mg/kg, po; assay type: ADME, organism-based; parameters: dose 50 mg/kg, route oral; conditions: in vivo; outline: as §3
[20] = Apparent permeability across PAMPA membrane; assay type: ADME; conditions: read-out: permeability
Outline: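 Permeability measured in a PAMPA assay, reported in cm/s.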

[21] = Volume of distribution at steady state in nude mouse at 2 mg/kg, iv; assay type: ADME, organism-based; parameters: dose 2 mg/kg, route intravenous; conditions: in vivo, read-out: Vdss; outline: as §3
[22] = AUC (infinity) in female rat at 10 mg/kg, po; assay type: ADME, organism-based; parameters: time infinity, dose 10 mg/kg, route oral; conditions: plasma
[23] = Oral bioavailability in male rat at 10 mg/kg; assay type: ADME, organism-based; conditions: in vivo
[24] = Plasma concentration in mouse at 50 mg/kg, po after 1 hr; assay type: ADME, organism-based; parameters: dose 50 mg/kg, route oral; outline: as §1

concentration at 4 h [1]: 82 ng/mL
concentration at 2 h [2]: 319 ng/mL
SMILES: Cn1ccnc1Sc1ccc(Nc2c(C#N)cnc3cc(/C=C/CCN4CCCC4)ccc23)cc1Cl

concentration at 4 h [1]: 76 ng/mL
concentration at 2 h [2]: 267 ng/mL
SMILES: COc1cc2c(Nc3ccc(Sc4nccn4C)c(Cl)c3)c(C#N)cnc2cc1/C=C/CCN1CCN(C)CC1

concentration at 4 h [1]: 85 ng/mL
concentration at 2 h [2]: 368 ng/mL
SMILES: CN1CCN(CC/C=C/c2ccc3c(Nc4ccc(Sc5nccn5C)c(Cl)c4)c(C#N)cnc3c2)CC1

Vd [3]: 7.6 L/kg
clearance [4]: 35.7 mL/min/kg
clearance [5]: 70.3 mL/min/kg
half-life [6]: 21 min
Cmax [7]: 61 ng/mL
bioavailability [8]: 23%
concentration at 4 h [1]: 132 ng/mL
Cmax [9]: 298 ng/mL
AUC(0-inf) [10]: 2170 ng·h/mL
half-life [11]: 54 min
AUC(0-inf) [12]: 204 ng·h/mL
half-life [13]: 108 min
half-life [14]: 16.5 min
concentration at 2 h [2]: 494 ng/mL
clearance [15]: 66 mL/min/kg
bioavailability [16]: 17%
half-life [17]: 150 min
Vd [18]: 5.7 L/kg
Cmax [19]: 510 ng/mL
Papp [20]: 0.45 ×10⁻⁶ cm/s
Vd [21]: 2.7 L/kg
AUC(0-inf) [22]: 988 ng·h/mL
bioavailability [23]: 13%
SMILES: CCN1CCN(CC/C=C/c2ccc3c(Nc4ccc(Sc5nccn5C)c(Cl)c4)c(C#N)cnc3c2)CC1

concentration at 4 h [1]: 11 ng/mL
concentration at 1 h [24]: 72 ng/mL
SMILES: Cn1ccnc1Sc1ccc(Nc2c(C#N)cnc3cc(/C=C/CN4CCCC4)ccc23)cc1Cl

concentration at 4 h [1]: 22 ng/mL
concentration at 2 h [2]: 95 ng/mL
SMILES: Cn1ccnc1Sc1ccc(Nc2c(C#N)cnc3cc(/C=C/CCN4CCOCC4)ccc23)cc1Cl
